From ChEMBL document CHEMBL4219228, “Substituent effect of N-benzylated gramine derivatives that prevent the PP2A inhibition and dissipate the neuronal Ca2+ overload, as a multitarget strategy for the treatment of Alzheimer's disease” (Bioorg Med Chem, 2018)
Active and inactive are the calls of the source. The rule behind the calls is not given here.

Key:
[1] = biological target: Glutamate NMDA receptor (Rattus norvegicus) (UniProt P35439+Q00959+Q00960+Q00961+Q62645+Q8VHN2+Q9R1M7); experiment: Inhibition of NMDA receptor in rat cortical embryonic neurons assessed as reduction in NMDA-induced cytosolic calcium level at 10 uM by Fluo-4 AM dye based fluorescence assay relative to control
Outline: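 Cortical neurons came from E18 rat embryos (two pregnant rats). They were loaded with Fluo-4/AM (3 µM) in Krebs-HEPES, incubated with compound at 10 µM, then stimulated with NMDA 10 µM, and fluorescence was read at ex 485/em 520 nm. Normalized ΔF is reported as % blockade against vehicle (DMSO 0.1%), with ≥4 independent experiments in triplicate.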

[2] = test system: Voltage-gated calcium channel; experiment: Inhibition of KCl-induced cytosolic voltage gated calcium channel opening in human SH-SY5Y cells at 10 uM by Fluo-4 AM dye based fluorescence assay relative to control; type: cell-based
Outline: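 SH-SY5Y cells were loaded with Fluo-4/AM (10 µM) in Krebs-HEPES and preincubated with compound at 10 µM. They were then depolarized with 70 mM K+, and fluorescence (ex 485/em 520 nm) was monitored in real time. ΔF = (Fx−F0)/(Fmax−Fmin), using Triton X-100 for Fmax and MnCl2 for Fmin. Values are % blockade (100−ΔF) against vehicle (DMSO 0.1%), with ≥4 independent experiments in triplicate.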

[3] = biological target: Voltage-gated calcium channel; experiment: Inhibition of KCl-induced cytosolic voltage gated calcium channel opening in human SH-SY5Y cells by Fluo-4 AM dye based fluorescence assay; type: cell-based
Outline: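 Fluo-4/AM-loaded (10 µM) SH-SY5Y cells in Krebs-HEPES received compound at several concentrations before 70 mM K+ depolarization, with readings at ex 485/em 520 nm. ΔF was normalized to vehicle (DMSO 0.1%) cultures. IC50 is the concentration halving ΔF, from a variable-slope non-linear regression of log concentration vs normalized response. Three experiments in triplicate.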

[4] = test system: SH-SY5Y; experiment: Neuroprotective activity against okadaic acid-induced cell death in human SH-SY5Y cells assessed as cell viability at 0.1 uM preincubated for 24 hrs followed by cotreatment with PPA2 inhibitor okadaic acid measured after 20 hrs by MTT assay (reference value: 50.1 +/- 0.2%); type: functional; details: read-out: Activity
[5] = test system: SH-SY5Y; experiment: Cytotoxicity against human SH-SY5Y cells assessed as cell viability at 3 uM incubated for 48 hrs by MTT assay
[6] = biological target: T1, Serine/threonine-protein phosphatase 2A 55 kDa regulatory subunit B alpha isoform (Homo sapiens) (UniProt P63151); experiment: (§1) Reversal of okadaic acid mediated PP2A PR55alpha B regulatory subunit inactivation in human SH-SY5Y cells at 0.1 uM preincubated for 24 hrs followed by cotreatment with PPA2 inhibitor okadaic acid for 18 hrs measured over 30 mins by pNPP based spectrophotometric analysis; type: cell-based
T1 sequence (whole entry): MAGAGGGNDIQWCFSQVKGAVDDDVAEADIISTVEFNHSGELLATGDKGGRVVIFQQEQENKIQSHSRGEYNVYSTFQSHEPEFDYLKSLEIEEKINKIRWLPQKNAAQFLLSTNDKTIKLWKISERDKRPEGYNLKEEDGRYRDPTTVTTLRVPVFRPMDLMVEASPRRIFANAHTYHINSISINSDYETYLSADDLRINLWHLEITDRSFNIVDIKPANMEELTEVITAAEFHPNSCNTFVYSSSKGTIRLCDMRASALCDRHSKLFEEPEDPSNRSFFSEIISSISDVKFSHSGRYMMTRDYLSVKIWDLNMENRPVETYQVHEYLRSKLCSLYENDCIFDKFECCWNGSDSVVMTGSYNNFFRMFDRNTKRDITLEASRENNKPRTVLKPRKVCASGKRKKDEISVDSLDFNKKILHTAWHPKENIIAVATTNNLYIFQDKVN
Outline: (§2)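 SH-SY5Y cells were preincubated with compound for 24 h, then exposed for 18 h to okadaic acid 15 nM plus compound in fresh MEM/F12 with 1% FBS. Phosphatase activity was measured by pNPP dephosphorylation for 30 min at 37 °C, reading p-nitrophenolate at 405 nm. Values were normalized to cells not exposed to OA; at least three independent experiments.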

[7] = test system: SH-SY5Y; experiment: Cytotoxicity against human SH-SY5Y cells assessed as cell viability at 10 uM incubated for 48 hrs by MTT assay
[8] = biological target: T1, Serine/threonine-protein phosphatase 2A 55 kDa regulatory subunit B alpha isoform (Homo sapiens); experiment: as §1, with “cells assessed as residual activity” for “cells”, “analysis relative to control” for “analysis”; type: cell-based; outline: as §2

Compound	inhibition [1]	inhibition (INH) [2]	IC50 [3]	viability at 0.1 µM [4]	Activity [5]	Activity [6]	Activity [7]	Activity [8]
CC12CC3CC(C)(C1)CC(N)(C3)C2	41%	–	–	–	–	–	–	–
Cc1ccc2c(c1)c(CN1CCCCC1)cn2Cc1cccc([N+](=O)[O-])c1	22%	90%	3 µM	67%	Non-Toxic	–	–	–
COC(=O)C1=C(C)NC(C)=C(C(=O)OC)C1c1ccccc1[N+](=O)[O-] [NIFEDIPINE]	–	32%	–	–	–	–	–	–
Cc1ccc2c(c1)c(CN1CCCCC1)cn2Cc1ccccc1	42%	87%	3.4 µM	73%	–	Active	–	–
Cc1ccc(Cn2cc(CN3CCCCC3)c3cc(C)ccc32)cc1	32%	94%	3.6 µM	67%	Non-Toxic	Active	–	–
Cc1ccc2c(c1)c(CN1CCCCC1)cn2Cc1cccc(Cl)c1	37%	97%	2.2 µM	67%	Non-Toxic	Active	Toxic	–
Cc1ccc2c(c1)c(CN1CCCCC1)cn2Cc1ccc(F)cc1	34%	79%	4.8 µM	67%	Non-Toxic	Active	–	93%
Cc1ccc2c(c1)c(CN1CCCCC1)cn2Cc1ccc(Cl)cc1	52%	95%	3 µM	67%	Non-Toxic	Active	Toxic	–
Cc1ccc2c(c1)c(CN1CCCCC1)cn2Cc1ccccc1[N+](=O)[O-]	24%	90%	1.8 µM	70%	Non-Toxic	–	–	–
